{"data": "Results pooled from the literature", "LRRK2 G2019S": "Leucine-rich repeat serine/threonine-protein kinase 2 (LRRK2, Homo sapiens, UniProt Q5S007, G2019S)", "LRRK2": "Leucine-rich repeat serine/threonine-protein kinase 2 (LRRK2, Homo sapiens, UniProt Q5S007)", "note": "Lines come from different studies, so protocols differ."}
{"Compound": "CC(C)CC(=O)N1CCc2nc(-c3ccc(Br)cc3)nc(N(C)Cc3ccccc3)c2C1", "target": "LRRK2 G2019S", "assay": "cell-free assay, competition with immobilised ligand", "conditions": "0.1 µM", "quantity": "remaining binding", "value": "100%"}
{"Compound": "CN(C)C1CCN(CC#Cc2nn(C3CCCC3)c3nc(NCc4ccccc4)ncc23)C1 (stereo not shown)", "target": "LRRK2", "assay": "enzyme activity, inhibitor, FRET", "conditions": "0.1 µM", "quantity": "inhibition", "value": "-1%"}
{"Compound": "Cc1ccc(NC(=O)c2ccc(C)c(C(F)(F)F)c2)cc1C#Cc1nn(C2CCC(O)CC2)c2ncnc(N)c12 (stereo not shown)", "target": "LRRK2", "assay": "cell-free assay", "conditions": "10 µM", "quantity": "remaining signal", "value": "15%"}
{"Compound": "N#Cc1ccc(Nc2ccc3[nH]c(=O)[nH]c3c2)c(Cl)c1", "target": "LRRK2 G2019S", "assay": "cell-free assay, competition with immobilised ligand", "conditions": "1 µM", "quantity": "remaining binding", "value": "93%"}
{"Compound": "COc1cc(-c2cc(-c3ccc(N4CCNCC4)cc3)cnc2N)cc(OC)c1OC", "target": "LRRK2", "assay": "enzyme activity, inhibitor", "conditions": "1 µM", "quantity": "inhibition", "value": "33%"}
{"Compound": "CCN(CC)CCNC(=O)c1c(C)[nH]c(/C=C2\\C(=O)Nc3ccc(F)cc32)c1C", "target": "LRRK2", "assay": "cell-free assay", "conditions": "0.5 µM", "quantity": "remaining signal", "value": "3.34%"}
{"Compound": "CN(c1nccc(-c2cnn3ncccc23)n1)C1CC1", "target": "LRRK2 G2019S", "assay": "binding", "conditions": "1 µM", "quantity": "remaining binding", "value": "100%"}
{"Compound": "N#CCCc1ccc2c(c1)-c1[nH]c3ccc([N+](=O)[O-])cc3c1CC(=O)N2", "target": "LRRK2", "assay": "cell-free assay", "conditions": "0.5 µM", "quantity": "remaining signal", "value": "73.8%"}
{"Compound": "CN1CC(Oc2cnc(C#N)cc2-c2ccn3nc(NC(=O)C4CC4)cc3c2)C1", "target": "LRRK2", "assay": "enzyme activity, inhibitor", "conditions": "1 µM", "quantity": "inhibition", "value": "-19%"}
{"Compound": "COc1cc(Cl)c(C(=O)N[C@@H](CN[C@H]2CC[C@@H](N)CC2)Cc2ccc(C#N)cc2)cc1-c1ccc(CN[C@H](C)c2ccc(C)cc2)o1", "target": "LRRK2", "assay": "enzyme activity, inhibitor", "conditions": "1 µM", "quantity": "remaining activity", "value": "104%"}
{"Compound": "Nc1ncnc2occ(-c3ccc(NC(=O)Nc4cc(C(F)(F)F)ccc4F)cc3)c12", "target": "LRRK2 G2019S", "assay": "cell-free assay, inhibitor", "conditions": "20 µM", "quantity": "remaining signal", "value": "12%"}
{"Compound": "CC(C)(C)c1nc(-c2cccc(NS(=O)(=O)c3c(F)cccc3F)c2F)c(-c2ccnc(N)n2)s1", "target": "LRRK2", "assay": "enzyme activity, inhibitor, radiometric", "conditions": "1 µM", "quantity": "remaining activity", "value": "102%"}
{"Compound": "O=C1NC(=O)c2cc(Nc3ccc(F)cc3)c(Nc3ccc(F)cc3)cc21", "target": "LRRK2", "assay": "cell-free assay", "conditions": "0.5 µM", "quantity": "remaining signal", "value": "99.8%"}
{"Compound": "COCCOc1nc(-c2ccc(Cl)nc2)nc2c1CN(C(=O)c1ncn3ccccc13)CC2", "target": "LRRK2", "assay": "cell-free assay, competition with immobilised ligand", "conditions": "0.1 µM", "quantity": "remaining binding", "value": "100%"}
{"Compound": "Cc1ccc(C(=O)Nc2ccc(CN3CCN(C)CC3)c(C(F)(F)F)c2)cc1C#Cc1cnc2cccnn12", "target": "LRRK2 G2019S", "assay": "enzyme activity, inhibitor", "conditions": "23.5 nM", "quantity": "remaining activity", "value": "99%"}
{"Compound": "CN(C)CC#Cc1ccc(OCCCc2sc(N3CCc4cccc(C(=O)Nc5nc6ccccc6s5)c4C3)nc2C(=O)O)c(F)c1", "target": "LRRK2 G2019S", "assay": "cell-free assay, competition with immobilised ligand", "conditions": "1 µM", "quantity": "remaining binding", "value": "100%"}
{"Compound": "Cc1cc(NC(=O)c2cccc3cc(-c4cccc5[nH]nc(N)c45)ccc23)ccc1F", "target": "LRRK2", "assay": "enzyme activity, inhibitor", "conditions": "0.1 µM", "quantity": "activity vs control", "value": "98%"}
{"Compound": "O=C(O)[C@@H]1[C@@H](Cn2nnc3ccccc3c2=O)CC[C@H]1C(=O)c1ccc(OCCC2CCOCC2)cc1", "target": "LRRK2 G2019S", "assay": "cell-free assay, competition with immobilised ligand", "conditions": "1 µM", "quantity": "remaining binding", "value": "100%"}
{"Compound": "N[C@@H]1CCN(c2nccc(-c3cnn4ncccc34)n2)C1", "target": "LRRK2 G2019S", "assay": "binding", "conditions": "1 µM", "quantity": "remaining binding", "value": "100%"}
{"Compound": "COc1ccc2c(c1)O[C@@H](c1ccc(OC)c(OC)c1)C[C@H]2NC(=O)C1(c2ccc3c(c2)OC(F)(F)O3)CC1", "target": "LRRK2", "assay": "cell-free assay, competition with immobilised ligand", "conditions": "1 µM", "quantity": "remaining binding", "value": "87%"}
{"Compound": "CC1CCCN1c1nccc(-c2cnn3ncccc23)n1 (stereo not shown)", "target": "LRRK2", "assay": "binding", "conditions": "1 µM", "quantity": "remaining binding", "value": "100%"}
{"Compound": "CN(C)C(=O)Cn1cc(-c2nc(C3(c4ccc(-c5cnc(N)nc5)cc4)CC3)no2)cn1", "target": "LRRK2", "assay": "cell-free assay, competition with immobilised ligand", "conditions": "1 µM", "quantity": "remaining binding", "value": "100%"}
{"Compound": "Cc1cnn2ncc(-c3ccnc(N(C)C)n3)c2c1", "target": "LRRK2", "assay": "binding", "conditions": "1 µM", "quantity": "remaining binding", "value": "47%"}
{"Compound": "Cc1c(C(=O)O)cc(-c2ccc(C3CCNCC3)cc2)c2ccc(-c3ccc(C(F)(F)F)cc3)cc12", "target": "LRRK2 G2019S", "assay": "binding, competition with immobilised ligand", "conditions": "1 µM", "quantity": "remaining binding", "value": "100%"}
{"Compound": "O=C(Nc1cnn(-c2csc(C(=O)NC3COC3)c2)c1)Nc1c(F)cccc1Cl", "target": "LRRK2", "assay": "enzyme activity, inhibitor", "conditions": "5 µM", "quantity": "remaining activity", "value": "91.3%"}
